The EternaBench riboswitch data

Tested on: MS2 coat protein
Assay: apparent Kd, MS2 coat protein; higher = weaker binding; RNA-MaP array; FMN 200 µM where present
Summary of the method: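 In 100 mM Tris-HCl pH 7.5, 80 mM KCl, 4 mM MgCl2, BSA, DTT, yeast tRNA and Tween-20, SNAP-549-labelled MS2 coat protein was titrated from 0.7 or 1.5 nM, doubling to 3 µM, over designs transcribed by stalled E. coli RNA polymerase on Illumina sequencing-chip clusters. This was done first without ligand, then with ligand held constant. After green signal was normalised to red-channel RNA signal and control-cluster median Fmax, the apparent Kd was taken as the median of filtered per-cluster binding-curve fits.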

[1] = designed as: OFF switch for flavin mononucleotide, no ligand
[2] = ligand present: flavin mononucleotide, designed as: OFF switch for flavin mononucleotide
[3] = designed as: ON switch for flavin mononucleotide, no ligand
[4] = ligand present: flavin mononucleotide, designed as: ON switch for flavin mononucleotide

Row | Sequence | apparent Kd [1] | apparent Kd [2] | apparent Kd [3] | apparent Kd [4]
1 | GCACUGGAUGUAGGAUAUCAGGACGAUAAGUCCUGAGAAGGACAUGAGGAUCACCCAUGUCUCAAGAAACCAGUGCAUAAUAUA | 13 nM | 15.9 nM |  | 
2 | UACUUCCGAGGAUAUACAUGAGGAUCACCCAUGUGCUUCAGCAUUUUUUGAUGCAUGGGUAGAAGGCGGUAGUU | 315 nM | 270 nM |  | 
3 | GUUAGGCAUGUAGGAUAUCCAUUGCGUCGCGUUGGAGAAGGGCAGCACACAUGAGGAUCACCCAUGUGGUCUCCCAUGAUGUGU | 215 nM | 254 nM |  | 
4 | AAAAAACAUGAGGAUCACCCAUGUAAGGAUAUCGUGCAGAAAAAAAAAAAAAACUGCACGAGAAGGUACUUGGA | 81 nM | 143 nM |  | 
5 | GCGUUGUACGAGAAGGCCAAUACAUGAGGAUCACCCAUGUAAAGUUGUAAUGGAGGAUAUCGAACACAUUCAAUAAUGCAACGC | 8.29 nM | 5.66 nM |  | 
6 | UUCAAAUCGUAGAAGGGUGACAUGAGGAUCACCCAUGUGCAGCAGCCGUGAACGGCCAUGCUGCCACAGGAUAUACGAUGGAGU |  |  | 93.2 nM | 96.5 nM
7 | UCAGUAGAGUCAGGAUAUACGUCCAAAUUUCCUCACAUGAGGAUCACCCAUGUAGAAGGGACUCUACUGUAAGUCGGAAACGAC | 7.42 nM | 31 nM |  | 
8 | UCUUUGUUUGUGAGGAUAUCGGUGGGAUGGGUUGUCGAGAAGGCACAUGAGGAUCACCCAUGUGUGGGACAGCA | 15.3 nM | 15.2 nM |  | 
9 | UUCGAGUUGCAAGGAUAUCUUAUUUAGAUUUUAAGAGAAGGUGCUUCACAGCUACAUGAGGAUCACCCAUGUCUUUCUUCUUAU |  |  | 29.7 nM | 23.7 nM
10 | AAUUAUUUUUGAGGAUAUCGUGGUGAAACACCACGAGAAGGCGAGAUAAACAUGAGGAUCACCCAUGUGAGCCUGAUGCUUAUG | 21.2 nM | 44.4 nM |  | 
11 | AAUAAACUCACAGGAUAUAGCAGAGGUCGCGUGAACUUACAGGCGACGAGGCUAGAAGGGUGACCACAUGAGGAUCACCCAUGU |  |  | 858 nM | 95.8 nM
12 | UAGCAUUGCCUUUGGUAGUGCUUUACAUGAGGAUCACCCAUGUAGGAUAUGGUAGGCUUUGCUUACCAGAAGGACAUGAUAAUU | 52.9 nM | 166 nM |  | 
13 | AGCUGUGGCCGAGGAUAUCUAUCCAAAAUAACCGAAAUAUAAUCGGACAUGAGGAUCACCCAUGUAGAGAAGGCGGUCUCAGCA | 24.3 nM | 37 nM |  | 
14 | AUUUCGUCAGGAUAUCCUAGUAAUUGUUUCAUAUUUACGAUGGAGAAGGGACAUGAGGAUCACCCAUGUUGGUC | 55.8 nM | 169 nM |  | 
15 | UGCGGUAGAGGAUAUACGUAGAAGUAGAUUCAUGUAAAACUACAUGAGGAUCACCCAUGUAGAAGGCUAUCGCU | 22.9 nM | 230 nM |  | 
16 | GUGGUUCUCGUAGGAUAUGUAGGAUAUGCCUACAUGAGGAUCACCCAUGUUCGCAUGGCAGAAGGACAGAAGGACGAUCACCAG |  |  | 54.6 nM | 27.7 nM
17 | GGUUGUCAAAGACAACCAUAACGAACAUGAGGAUCACCCAUGUAGGAUAUGCUUCUCAAAGAGAAGCAGAAGGACAUGUGUCUU | 31.8 nM | 177 nM |  | 
18 | GGAAAUCAUGUAGGAUAUGCAUGGCGAAGCUACGCAGAAGGACAUGAGGAUCACCCAUGUUAUAGCGUCCGAGAAAGGAUGCGA | 55.6 nM | 114 nM |  | 
19 | GACAGCGACACAGGAUAUGUCAAUUUUACAUGAGGAUCACCCAUGUCCGAAGCAGAAGGGUGAUCGCACGCACACUAAGCCAUG |  |  | 86.5 nM | 98.3 nM
20 | CAGUCUACAGGAUAUACAUGAGGAUCACCCAUGUUUAUCAACCUUCAGUAAUCCACAUGUAGAAGGGUAGACUG | 19.7 nM | 21.4 nM |  | 
21 | GUAUGGAGGGAGAAGGGCUAGGAGGUCCAGCUUAUGUGUGUUGCAACAUGAGGAUCACCCAUGUAGCAGGAUAUCCCUUGUACA | 44.4 nM | 242 nM |  | 
22 | UUGCCCGCCGGAGGAUAUCUACUCUGUGGUGCACUGCGUUUGCAAUACAUGAGGAUCACCCAUGUAGAGAAGGCCGAGGGCACA | 318 nM | 48.3 nM |  | 
23 | GCCUAUUCGUGCAGUUAAGGAGCUCAGGAUAUCGCAAUAACAUGAGGAUCACCCAUGUCCGAAUACGAGAAGGGAGGUCCGACG |  |  | 140 nM | 13.9 nM
